From ChEMBL document CHEMBL1124259, “C-nor-9,11-secoestranes as modified estrogens and fertility regulation” (1988) come the findings set out here.

Each structure is given as a SMILES string.

What all share (format): functional
In assay [1] the test system is Rattus norvegicus. The assay is described as follows: Antiimplantation activity as minimum effective dose after oral administration. As to conditions: read-out: MED. The essentials: (§1)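 Colony-bred adult female rats (150–170 g) were dosed orally with the compound as a gum acacia suspension on days 1–7 postcoitum, five to seven animals per group. Implants were counted by laparotomy on day 10 of pregnancy. The value is the minimum dose at which implants were totally absent from both uterine horns.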

Assay [2] deals with Rattus norvegicus. The assay is described as follows: Antiimplantation activity as minimum effective dose after subcutaneous administration. As to conditions: sc, read-out: MED. The essentials:
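Compound was given subcutaneously in 0.5 mL propylene glycol–saline (1:1, v/v) to colony-bred adult female rats (150–170 g) on days 1–7 postcoitum, five to seven animals per group. Laparotomy on day 10 of pregnancy counted implants. The minimum dose giving total absence of implants in both uterine horns was recorded.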

Assay [3] concerns Rattus norvegicus. Kind of assay: Antiimplantation activity as minimum effective dose after peroral administration. As to conditions: po, read-out: MED. The procedure, abridged: as §1
Assay [4] has as its system Rattus norvegicus. The assay is described as follows: Antiimplantation activity was measured as minimum effective dose after oral administration. As to conditions: read-out: MED. The essentials: as §1
Assay [5] concerns Rattus norvegicus. The assay is described as follows: Antiimplantation activity as minimum effective dose after oral administration. As to conditions: read-out: MED. The essentials: as §1

For the molecule `C#C[C@]1(O)CCC(C2CCc3cc(O)ccc3C2)C1(C)C` (stereo not given in full), the minimal effective dose in assay [1] worked out at 0.75 mg/kg; in assay [2], 0.025 mg/kg.

`COc1ccc2c(c1)CCC(C1CCC(O)C1(C)C)C2` (stereo not given): the minimal effective dose in assay [3] came out at 10.5 mg/kg; in assay [2], 1.5 mg/kg.

As to `CC1(C)C(O)CCC1C1CCc2cc(O)ccc2C1` (stereo not given), the minimal effective dose in assay [3] was found to be 10 mg/kg; in assay [2], 0.01 mg/kg.

For the molecule `C#C[C@]1(O)CCC(C2CCc3cc(OC)ccc3C2)C1(C)C` (stereo not given in full), the minimal effective dose in assay [4] came out at 1 mg/kg; in assay [2], 0.025 mg/kg.

Turning to `C[C@]12CC[C@@H]3c4ccc(O)cc4CC[C@H]3[C@@H]1CC[C@@H]2O` [ESTRADIOL], the minimal effective dose in assay [2] came out at 0.015 mg/kg.

`C#C[C@]1(O)CC[C@H]2[C@@H]3CCc4cc(O)ccc4[C@H]3CC[C@@]21C` [ETHINYL ESTRADIOL]: the minimal effective dose in assay [5] stood at 0.15 mg/kg.
